GPR7 antagonist: human neuropeptides B/W receptor 1 antagonism | inhibition, % at 4.4 µM | GPR7-expressing cells, fluorescence antagonist assay | P48145 | AID 1861 | actives 1.1% (n = 290,000); in the data active = inhibition above about 16%, passing the limit was not always enough;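 note: cells stimulated with the agonist NPW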
TAAR1 agonist: human TAAR1 agonism | Q96RJ0 | actives 0.99% (n = 360,000) | CHO RD-HGA16 TAAR1, Fluo-8 calcium fluorescence; vehicle wells 0%, saturating PEA agonist 100% | activation, % at 3 µM;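 active = activation above the mean activation of all test compounds in the run plus 3 SD, cut at about 38% in these data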
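System: CHO-derived RD-HGA16 cells with stable Gα16 and human TAAR1 / Times: 17-24 h plating, Fluo-8 75 min 37 °C, 30 min RT / Technique: calcium-sensitive Fluo-8 signal, excitation 470-495, emission 515-575 nm / Measure: % activation relative to PEA EC100 response / Benchmarks: DMSO and PEA EC100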
OX1R antag-1: human HCRTR1 antagonism; CHO/OX1R cells, Fluo-8 calcium fluorescence, orexin A; inhibition, % at 5 µM; actives 0.43% (n = 330,000);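 active = inhibition above its plate's threshold, mean inhibition of all tested compounds on the plate plus 3 SD, cut at about 37% in these data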
Target sequence (O43613 whole entry, looked up): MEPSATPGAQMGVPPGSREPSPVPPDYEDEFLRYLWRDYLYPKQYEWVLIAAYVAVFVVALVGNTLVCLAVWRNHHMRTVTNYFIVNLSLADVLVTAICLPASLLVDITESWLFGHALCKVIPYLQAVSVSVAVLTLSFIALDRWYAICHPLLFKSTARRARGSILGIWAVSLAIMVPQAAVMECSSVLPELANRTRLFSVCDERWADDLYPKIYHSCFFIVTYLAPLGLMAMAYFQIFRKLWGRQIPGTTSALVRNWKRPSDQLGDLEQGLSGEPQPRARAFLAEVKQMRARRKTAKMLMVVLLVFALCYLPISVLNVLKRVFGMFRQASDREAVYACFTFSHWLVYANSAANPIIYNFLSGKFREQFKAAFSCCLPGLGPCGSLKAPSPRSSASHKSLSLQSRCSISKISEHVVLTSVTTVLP
OX1R antag-2: blocks the human orexin 1 receptor; O43613; OX1R-expressing cells, FRET antagonist read-out; inhibition, % at 6.6 µM; actives 1.8% (n = 330,000); in the data active = inhibition mostly above about 38%, no sharp cut-off; inactive = mostly below about 40%
TAAR1 antagonist: human TAAR1 antagonism. CHO RD-HGA16 TAAR1, Fluo-8 calcium fluorescence, antagonist. inhibition, % at 3 µM. actives 1.5% (n = 360,000). AID 624466;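 active = inhibition above a per-plate cutoff, the mean inhibition of test compounds on that plate plus 3 SD, cut at about 49% in these data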
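System: RD-HGA16 CHO cells with stable hTAAR1 and Gα16 | Probe or stimulus: EC80 β-phenethylamine stimulus | Dosing: 3 µM, single point | Times: Dye loading 75 min at 37 °C, then 30 min room temperature | Measured by: Fluo-8 calcium-sensitive fluorescence | Read-out basis: % inhibition of agonist calcium response | Replicates: n of 1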
CHO parental Ca: signal in parental CHO cells, OX1R antagonist counter-screen | AID 463079 | inhibition, % at 5.6 µM | actives 0.63% (n = 330,000) | parental CHO-K1, ATP-induced calcium, Fluo-8 fluorescence;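 active = inhibition above that plate's mean sample inhibition plus 3 SD, cut at about 26% in these data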
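Test system: untransfected parental CHO cell line; also added: ATP stimulus; dosing: 5.6 µM, single dose; signal: calcium-sensitive Fluo-8 fluorescence; measure: percent inhibition of ATP-evoked calcium rise, normalized to controls; benchmarks: low control ATP plus DMSO, high control DMSO only; replication: one well per compound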
TAAR1 ag confirm: human TAAR1 agonism, confirmed; shares compounds with TAAR1 agonist; CHO RD-HGA16 TAAR1, Fluo-8 calcium fluorescence; scaled: DMSO 0%, maximal phenethylamine 100%; activation, % at 3 µM; actives 82% (n = 2,400); AID 651783;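 active = activation above a cutoff set at the run's mean compound activation plus 3 SD, cut at about 39% in these data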
Ga16 ag counter: nonselective agonist in parental cells, TAAR1 agonist counter-screen; shares compounds with TAAR1 agonist; activation, % at 3 µM; AID 651787; actives 50% (n = 2,400); CHO-Ga16 parental, Fluo-8 calcium fluorescence; normalized to maximal ATP response, DMSO zero;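 active = activation above the run cutoff, the mean activation over all tested wells plus 3 SD, cut at about 12% in these data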
TAAR1 desensitize: counter-screen for human TAAR1 agonists: agonists that desensitize TAAR1 | shares compounds with TAAR1 agonist | CHO RD-HGA16 hTAAR1, Fluo-8 calcium, beta-PEA response inhibition | inhibition, % at 3 µM | actives 46% (n = 2,400) | AID 651951;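 active = inhibition above the run cutoff, the mean inhibition of all test compounds plus 3 SD, cut at about 49% in these data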;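 note: beta-PEA stimulus applied at its EC80; loss of beta-PEA calcium signal after compound pretreatment read as receptor desensitization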
Ga16 nonsel ant: nonselective Ga16 antagonist in TAAR1 agonist counter-screen | actives 39% (n = 2,400) | AID 651952 | CHO-Ga16 ATP-induced calcium, Fluo-8 fluorescence | inhibition, % at 3 µM | shares compounds with TAAR1 agonist;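 active = inhibition above the plate's mean compound inhibition plus 3 SD, computed per plate, cut at about 22% in these data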
Numbers stand for hits; i = inactive; nt = no result shown. Shown are actives, neighbours in structure and some others; about 4.5% of the full set was active somewhere.

SMILES	GPR7 antagonist	TAAR1 agonist	OX1R antag-1	OX1R antag-2	TAAR1 antagonist	CHO parental Ca	TAAR1 ag confirm	Ga16 ag counter	TAAR1 desensitize	Ga16 nonsel ant
COc1cc(/C=N/NS(=O)(=O)c2ccc(C)c([N+](=O)[O-])c2)ccc1O	i	i	i	i	i	i	nt	nt	nt	nt
CC1(c2ccc(OC(F)F)cc2)NC(=O)N(CC(=O)Nc2cccnc2Cl)C1=O (stereo not drawn)	nt	129	i	i	73	i	131	86	78	40
CCOCCOc1cccc(C(=O)NC(c2ccccc2)c2ccccc2)c1	i	nt	i	i	nt	i	nt	i	nt	i
Cc1ccc2nc(-c3ccc(CN4CCC5(CC4)CNc4ccccc45)cc3)c(-c3ccccc3)nc2c1	nt	i	nt	nt	i	nt	nt	nt	nt	nt
COc1ccccc1C(=O)NNC(=S)NC(=O)c1cc(OC)c(OC)c(OC)c1	i	i	i	i	i	i	nt	nt	nt	nt
COc1cccc(-c2c(C(=O)N/N=C(\C)c3ccc(Cl)s3)nnn2-c2nonc2N)c1	i	88.9	i	i	59.0	i	81.9	52.3	64.1	38.9
CCOC(=O)N1CCN(CC(=O)Nc2ccc(F)c(F)c2F)CC1	i	i	i	i	i	i	nt	nt	nt	nt
C=CCn1c(=N)n(CC(O)COc2ccccc2OC)c2ccccc21 (stereo not drawn)	i	i	i	i	i	i	nt	nt	nt	nt
CC1CC1C(=O)Nc1cc(C(F)(F)F)ccc1N1CCOCC1 (stereo not drawn)	i	i	i	i	i	i	nt	nt	nt	nt
COC(=O)c1cc(C)nc(Nc2nc(C(N)Cc3ccc(Cl)cc3)cs2)n1 (stereo not drawn)	nt	i	nt	nt	i	nt	nt	nt	nt	nt
CC(C)[C@H](NS(=O)(=O)c1ccc(F)cc1F)C(=O)N1CCC[C@H]1C(=O)NCCc1ccccc1Cl	nt	48.9	nt	nt	64.2	nt	76.5	i	86.0	i
CC(C)=NNc1nc2c(c(=O)[nH]c(=O)n2C)n1CCc1ccccc1	i	47	i	i	i	i	i	i	i	i
O=C(NCCc1ccccc1Cl)[C@@H]1CCCN1C(=O)[C@@H](NC(=O)N1CCOCC1)c1ccccc1	nt	42	nt	nt	i	nt	60	i	i	i
Cc1cc(/C=C2\SC(=O)NC2=O)c(C)n1-c1ccc(N2CCOCC2)cc1	i	60	i	i	i	i	70	34	i	24
O=C(O)C(Oc1ccc2c(-c3ccccc3)cc(=O)oc2c1)c1ccccc1 (stereo not drawn)	i	i	i	i	i	i	nt	nt	nt	nt
CCCCOCC1CN(CCCC)S(=O)(=O)c2c(cccc2N2CCCCC2)O1 (stereo not drawn)	nt	i	nt	nt	i	nt	nt	nt	nt	nt
Cn1c(CS/C(N)=N/N=C/c2ccccc2)c(Br)c(=O)n1-c1ccccc1	i	44.0	i	i	i	i	45.6	i	i	i
C=CCN(CC=C)Cc1cc(=O)oc2cc(OC)ccc12	nt	i	nt	nt	i	nt	nt	nt	nt	nt
N#Cc1cccc(NC(=O)CSc2ccc3c4c(cccc24)C(=O)c2ccccc2-3)c1	i	86	75	i	87	59	47	57	73	77
O=C1NC[C@@H](CCCCN2C[C@H](Cc3ccccc3)N(CCc3ccccc3)C(=O)C2=O)N(CCc2ccccc2)C1=O	nt	i	nt	nt	i	nt	nt	nt	nt	nt
Cc1cccc(CSC(=N)N)c1	i	67	i	i	i	i	93	i	68	i
Cc1ccc(C(=O)NC(C)c2ccc(F)cc2)cc1 (stereo not drawn)	i	i	i	i	i	i	nt	nt	nt	nt
O=C(/C=C(\Nc1ccc(Br)c(F)c1)c1ccccc1)c1ccccc1	nt	i	nt	nt	i	nt	nt	nt	nt	nt
Cc1cc(C)cc(-n2c(C)cc(/C=N/NC(=O)CSc3ncccn3)c2C)c1	i	45.0	i	i	i	i	49.6	32.5	55.3	32.6
COC(=O)[C@]12C[C@H](CC(=O)N3CCSCC3)C(=O)N(Cc3ccc4c(c3)OCO4)C1=C[C@H](COCc1ccccc1)O[C@@H]2C	nt	i	nt	nt	i	nt	nt	nt	nt	nt

Screening data: PubChem, The Scripps Research Institute Molecular Screening Center
